Experimental data: ChEMBL document CHEMBL1781878, “Novel carbamate cholinesterase inhibitors that release biologically active amines following enzyme inhibition” (Bioorg Med Chem Lett, 2009)
Activity calls are given as the source filed them.

Tests used:
Rattus norvegicus [1] = experiment: Inhibition of total plasma cholinesterase in rat at 32 mg/kg, po measured 60 mins post dose; type: functional; settings: 1 h
Procedure, shortened: (§1)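 Rats given oral saline solutions of compound at the maximum tolerated or highest tested dose; sacrificed 60 min post-dose, blood collected and processed, plasma ChE activity measured spectrophotometrically (Ellman-type). n = 4 rats per group; mean reported.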

Homo sapiens = species on record: Homo sapiens; experiment: Selectivity index, ratio of IC50 for purified human […] to IC50 for human recombinant AChE
Procedure, shortened: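 Modified Ellman assay on recombinant human AChE and human serum-purified BuChE. Enzyme and inhibitor were preincubated 30 min at 25 °C in 10 mM Tris pH 8.0, then ATCh (0.3 mM) was added with DTNB (0.33 mM final). A405 was read for 5 min and initial rates compared to control. IC50s come from Dixon plots (≥5 inhibitor concentrations), triplicate, 2–3 independent runs. Selectivity is the ratio of the two IC50s.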

Rattus norvegicus [2] = experiment: Inhibition of total brain cholinesterase activity in rat at 32 mg/kg, po measured 30 to 180 mins post dose; type: functional
Procedure, shortened: (§2)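 Rats received oral saline solutions at the maximum tolerated or highest tested dose; after sacrifice, brain samples processed and total ChE activity determined spectrophotometrically versus control. n = 4 animals per group, mean given.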

[3] = molecular target: Acetylcholinesterase (Homo sapiens) (UniProt P22303)
Rattus norvegicus [4] = experiment: Toxicity in rat assessed as locomotor stimulation at 100 mg/kg, po; type: organism-based; design: dose 100 mg/kg, route oral; settings: in vivo
Procedure, shortened: (§3)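 Rats dosed orally and observed for cholinergic signs (salivation, lacrimation, fasciculations, diarrhea, seizures) and overt behaviour including locomotor stimulation. MTD defined as the dose giving clear, reversible, non-life-threatening cholinergic effects.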

Rattus norvegicus [5] = experiment: Inhibition of total brain cholinesterase activity in rat at >100 mg/kg, po measured 30 to 180 mins post dose; type: functional; procedure, shortened: as §2
Rattus norvegicus [6] = experiment: Memory enhancing effect in rat Scopolamine passive avoidance model assessed as reversal of Scopolamine-induced amnesia by measuring step-through latencies at 8 mg/kg, ip compound administered 30 mins before training and Scopolamine added 40 mins before training; type: functional, organism-based; design: dose 8 mg/kg
Procedure, shortened: (§4)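 Passive avoidance in rats: scopolamine hydrobromide 0.2 mg/kg sc 40 min before training; saline or compound ip 30 min before training. Retention test 24 h later, identical to training but without foot-shock or drug; latency to enter dark chamber recorded.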

Rattus norvegicus [7] = experiment: Inhibition of cholinesterase activity in rat assessed as reconstituted enzyme-mediated release of amphetamine in to plasma at 64 mg/kg, po measured 1 hr post dose; type: functional
Procedure, shortened: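 Rats dosed orally with test compound in saline; plasma collected 1 h post-dose and amphetamine content quantified by LC/MS/MS.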

Rattus norvegicus [8] = experiment: Inhibition of total plasma cholinesterase in rat at >100 mg/kg, po measured 60 mins post dose; type: functional; procedure, shortened: as §1
Rattus norvegicus [9] = experiment: Memory enhancing effect in rat Scopolamine passive avoidance model assessed as reversal of Scopolamine-induced amnesia by measuring step-through latencies at 12 mg/kg, ip compound administered 30 mins before training and Scopolamine added 40 mins before training; type: functional, organism-based; design: dose 12 mg/kg; procedure, shortened: as §4
Rattus norvegicus [10] = experiment: Inhibition of total plasma cholinesterase in rat at 5 mg/kg, po measured 30 to 180 mins post dose; type: functional
Procedure, shortened: (§5)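 Oral dosing in saline to rats; animals sacrificed at 30, 60 and 180 min; plasma and brain processed and ChE activity read spectrophotometrically. Value is mean of the three time points; n = 4 rats per group.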

Rattus norvegicus [11] = experiment: Toxicity in rat assessed as induction of seizures incidence at 5 mg/kg, po; type: organism-based; design: dose 5 mg/kg, route oral; settings: in vivo; procedure, shortened: as §3
Rattus norvegicus [12] = experiment: Toxicity in rat assessed as induction of severe fasciculation, salivation and lacrimation incidence at 5 mg/kg, po; type: organism-based; design: dose 5 mg/kg, route oral; settings: in vivo; procedure, shortened: as §3
Rattus norvegicus [13] = experiment: Toxicity in rat assessed as induction of diarrhea incidence at 5 mg/kg, po; type: organism-based; design: dose 5 mg/kg, route oral; settings: in vivo; procedure, shortened: as §3
Rattus norvegicus [14] = experiment: Inhibition of total brain cholinesterase activity in rat at 5 mg/kg, po measured 30 to 180 mins post dose; type: functional; procedure, shortened: as §5
Rattus norvegicus [15] = experiment: Inhibition of total brain cholinesterase activity in rat at >64 mg/kg, po measured 30 to 180 mins post dose; type: functional; procedure, shortened: as §2
Rattus norvegicus [16] = experiment: Inhibition of total plasma cholinesterase in rat at >64 mg/kg, po measured 60 mins post dose; type: functional; procedure, shortened: as §1
Rattus norvegicus [17] = experiment: Inhibition of total brain cholinesterase activity in rat at 10 mg/kg, po measured 30 to 180 mins post dose; type: functional; procedure, shortened: as §2
Cholinesterase = Cholinesterase (Homo sapiens, UniProt P06276); experiment: Inhibition of purified human plasma BuChE preincubated for 30 mins before DTNB substrate addition by spectrophotometric assay based Ellman's method
Procedure, shortened: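 Enzyme: human BuChE purified from serum. Modified Ellman assay. Inhibitor preincubated with enzyme 30 min at 25 °C in 10 mM Tris pH 8.0, then acetylthiocholine (0.3 mM) added; DTNB 0.33 mM final. At least five inhibitor levels plotted as Dixon plot; IC50 from x-intercept. Triplicates, two or three independent experiments.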

[18] = Toxicity in po dosed rat assessed as maximum tolerated dose at which reversible and non-life threatening cholinergic effect observed; type: organism-based; settings: in vivo; procedure, shortened: as §3
Rattus norvegicus [19] = experiment: Inhibition of total plasma cholinesterase in rat at 10 mg/kg, po measured 60 mins post dose; type: functional; settings: 1 h; procedure, shortened: as §1

Chain of Acetylcholinesterase (Homo sapiens) (P22303 whole entry): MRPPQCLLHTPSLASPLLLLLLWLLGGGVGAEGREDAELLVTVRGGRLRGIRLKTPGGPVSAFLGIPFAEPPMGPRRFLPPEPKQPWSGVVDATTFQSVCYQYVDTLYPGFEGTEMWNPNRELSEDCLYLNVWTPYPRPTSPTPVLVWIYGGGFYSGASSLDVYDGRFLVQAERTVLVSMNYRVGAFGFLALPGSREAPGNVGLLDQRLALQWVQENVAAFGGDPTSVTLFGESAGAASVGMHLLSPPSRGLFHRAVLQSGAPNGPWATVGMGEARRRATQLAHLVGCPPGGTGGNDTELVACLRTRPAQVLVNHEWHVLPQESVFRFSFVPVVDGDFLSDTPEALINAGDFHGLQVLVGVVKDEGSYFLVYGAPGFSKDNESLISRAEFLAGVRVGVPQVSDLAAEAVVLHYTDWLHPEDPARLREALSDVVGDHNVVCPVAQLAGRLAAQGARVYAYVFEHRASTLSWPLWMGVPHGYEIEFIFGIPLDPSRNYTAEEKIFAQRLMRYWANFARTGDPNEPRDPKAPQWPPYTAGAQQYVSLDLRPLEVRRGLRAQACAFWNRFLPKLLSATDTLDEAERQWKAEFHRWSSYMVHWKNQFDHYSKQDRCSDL
Chain of Cholinesterase (P06276 whole entry): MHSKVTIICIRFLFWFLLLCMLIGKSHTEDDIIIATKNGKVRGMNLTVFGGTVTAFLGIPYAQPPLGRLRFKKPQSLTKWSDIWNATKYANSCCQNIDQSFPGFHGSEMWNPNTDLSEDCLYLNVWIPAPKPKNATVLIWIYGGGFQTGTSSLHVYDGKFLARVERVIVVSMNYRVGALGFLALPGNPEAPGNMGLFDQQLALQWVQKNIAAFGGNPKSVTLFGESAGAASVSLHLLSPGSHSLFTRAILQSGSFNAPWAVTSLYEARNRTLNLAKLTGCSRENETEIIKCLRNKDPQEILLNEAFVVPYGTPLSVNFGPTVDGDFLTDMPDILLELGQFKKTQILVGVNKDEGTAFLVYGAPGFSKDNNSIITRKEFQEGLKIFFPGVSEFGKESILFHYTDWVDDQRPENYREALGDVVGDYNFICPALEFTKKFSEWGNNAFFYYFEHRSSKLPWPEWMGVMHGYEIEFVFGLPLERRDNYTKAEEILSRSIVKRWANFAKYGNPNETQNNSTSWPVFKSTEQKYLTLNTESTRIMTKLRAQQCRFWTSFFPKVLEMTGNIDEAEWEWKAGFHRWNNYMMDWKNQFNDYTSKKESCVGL

`C[C@H](Cc1ccccc1)NC(=O)Oc1cccc([C@H](C)N(C)C)c1` gave an inhibition in vivo at 32 mg/kg (Rattus norvegicus [1]) of 26%, a Ratio IC50 (Homo sapiens) of 1 and an inhibition in vivo at 32 mg/kg (Rattus norvegicus [2]) of 25%. It also gave a T1/2 [3] of 12 h.

With `C[C@@H](Cc1ccccc1)NC(=O)Oc1cccc([C@H](C)N(C)C)c1.Cl` the Activity (Rattus norvegicus [4]) was “Non-toxic”, the Ratio IC50 (Homo sapiens) was 14 and the “inhibition (INH)” value (Rattus norvegicus [5]) was 72%. The inhibition (Rattus norvegicus [6]) was “Active”, the Activity (Rattus norvegicus [7]) was 17 ng/mL and the “inhibition (INH)” value (Rattus norvegicus [8]) was 59%. For the same compound, the inhibition (Rattus norvegicus [9]) was “Active” and the T1/2 [3] was 1.2 h.

With `CCN(C)C(=O)Oc1cccc([C@H](C)N(C)C)c1` [RIVASTIGMINE] the inhibition in vivo at 5 mg/kg (Rattus norvegicus [10]) was 39%, the Activity (Rattus norvegicus [11]) was “Toxic” and the Activity (Rattus norvegicus [12]) was “Toxic”. For the same compound, the Activity (Rattus norvegicus [13]) was “Toxic”, the inhibition in vivo at 5 mg/kg (Rattus norvegicus [14]) was 56% and the T1/2 [3] was greater than 24 h.

For `C[C@@H](c1cccc(OC(=O)N(C)[C@@H](C)Cc2ccccc2)c1)N(C)C.Cl`, the “inhibition (INH)” value (Rattus norvegicus [15]) was 50%, the “inhibition (INH)” value (Rattus norvegicus [16]) was 50% and the T1/2 [3] was greater than 24 h.

Work on `C[C@H](Cc1ccccc1)N(C)C(=O)Oc1cccc([C@H](C)N(C)C)c1.Cl` yielded an inhibition in vivo at 10 mg/kg (Rattus norvegicus [17]) of 64%, an IC50 (Cholinesterase) of 24.4 µM and an MTD [18] of 10 mg/kg. The inhibition in vivo at 10 mg/kg (Rattus norvegicus [19]) was 45% and the T1/2 [3] was greater than 24 h.
